Screens deposited in PubChem BioAssay by Broad Institute.
Hits are enriched below; roughly 2.5% of the tested compounds scored in any of these assays.
E-selectin induc = induces E-selectin expression in human endothelial cells; actives 0.37% (n = 260,000); HUVEC E-selectin immunofluorescence imaging; normalized: neutral wells 0, TNF-alpha wells 100; P16581; AID 686992; activation, % at 7.58 µM;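 active = mean E-selectin-positive cell signal at least 10% of the positive control, reached in at least 60% of replicates, without over 20% cell loss; inconclusive = no rule given, readout overlaps actives, possibly toxicity-flagged; inactive = the rest, including those meeting only one limit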
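Material: HUVEC primary endothelial cells; Amount: 3,000 cells per well; Dosing: single concentration; Medium: EGM-2 growth medium on 0.1% gelatin-coated wells; Read-out basis: percent E-selectin-positive cells; Signal: immunofluorescence imaging; Control set: TNF-alpha, DMSO.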
PglD DTNB = PglD (C. jejuni) enzyme inhibition; purified PglD enzyme, DTNB colorimetric CoA detection; actives 0.098% (n = 360,000); inhibition, % at 12.5 µM; in the data active = inhibition above about 16%, passing the limit was not always enough; inconclusive = no clear call, values can overlap the other calls
SIRT5 inh = blocks human SIRT5 desuccinylation of peptide; Q9NXA8; Purified SirT5, succinyl-peptide AMC, trypsin-coupled fluorescence; inhibition, % at 15 µM; actives 1.1% (n = 330,000); AID 652115; in the data active = inhibition above about 15%; inconclusive = no clear call, values can overlap the other calls
Target sequence (Q9NXA8 whole entry, looked up): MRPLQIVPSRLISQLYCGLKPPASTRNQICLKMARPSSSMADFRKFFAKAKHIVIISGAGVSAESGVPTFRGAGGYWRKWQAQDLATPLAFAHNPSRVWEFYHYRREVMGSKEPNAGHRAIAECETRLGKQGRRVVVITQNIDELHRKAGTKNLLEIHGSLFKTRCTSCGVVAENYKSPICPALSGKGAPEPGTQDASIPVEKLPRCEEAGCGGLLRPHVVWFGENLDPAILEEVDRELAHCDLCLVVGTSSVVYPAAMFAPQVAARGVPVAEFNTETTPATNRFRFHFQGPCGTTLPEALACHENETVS
DENV2 CPE rescue = DENV2-induced cell death inhibition | DENV2-infected cells, cytopathic effect rescue, plate reader | CPE inhibition, % at 9.99 µM | actives 1.7% (n = 350,000); in the data active = CPE inhibition above about 20%, passing the limit was not always enough; inconclusive = no clear call, values can overlap the other calls; tested in BHK-21 cells;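 note: 0% = median of neutral control wells and 100% = median of positive control wells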
ERAP1 inh = ERAP1 (human) enzyme inhibition; Q9NZ08; recombinant ERAP1, Leu-AMC fluorescence, 60 min; inhibition, % at 10.7 µM; actives 0.15% (n = 340,000);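 active = mean replicate inhibition of at least 30%, or all replicates individually reaching that 30% level; inactive = mean below 30% and not every replicate reaching it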;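 note: 0% = neutral control wells and 100% = L-leucinethiol positive control wells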
Numbers without * were called inactive; ? = inconclusive; / = no result given.

SMILES	E-selectin induc	PglD DTNB	SIRT5 inh	DENV2 CPE rescue	ERAP1 inh
C[C@@H]1CN([C@H](C)CO)S(=O)(=O)c2ccc(C3=CCCCC3)cc2O[C@@H]1CN(C)C(=O)Nc1ccc2c(c1)OCO2	0	5	15*	2	2
C[C@@H]1CCCCO[C@@H](CN(C)CC2CC2)[C@@H](C)CN([C@H](C)CO)C(=O)c2cc(NC(=O)CCCN(C)C)ccc2O1	0	4	2	-1	2
C[C@H]1CN([C@@H](C)CO)C(=O)Cc2cc(NS(=O)(=O)c3ccc(Cl)cc3)ccc2O[C@H]1CN(C)C(=O)NC1CCCCC1	-2	3	0	32*	-1
O=C(CCS(=O)(=O)c1cccc2nonc12)NC1CCCCCC1	/	3	/	/	/
C[C@H](O)C#Cc1cnc2c(c1)C(=O)N([C@@H](C)CO)C[C@@H](C)[C@H](CN(C)Cc1ccccn1)O2	0	-1	2	4	0
COCC(=O)Nc1ccc2c(c1)C(=O)N(C)[C@@H]1CC[C@@H](CC(=O)NCC(F)(F)F)O[C@@H]1CO2	0	-1	-4	81*	1
Cc1noc(C)c1NC(=O)Nc1ccc2c(c1)C(=O)N([C@H](C)CO)C[C@H](C)[C@@H](CN(C)C(=O)Nc1ccc(C(F)(F)F)cc1)OCCCC[C@H](C)O2	0	1	21*	-16	0
CCS(=O)(=O)N1CC2(C1)[C@H](c1ccccc1)[C@H](CO)N2C(=O)C1CCC1	0	/	2	?	1
Cc1cc(C)c(C(=O)OCC(=O)NC(=O)c2ccccc2)c(C)c1	/	-1	-3	?	-4
COC(=O)c1cc2c(c3c4cc(OC)ccc4n(S(=O)(=O)c4ccccc4)c13)C(=O)N(Cc1ccc(C(F)(F)F)cc1)C2	0	/	/	-5	-3
CCN1CCN(c2ccc(S(=O)(=O)N3CCCCC3)cc2NC(=O)c2ccccc2)CC1	4	-4	2	-12	103*
Cc1ccc(S(=O)(=O)NCC(=O)OCc2nnc(-c3ccccc3)o2)cc1C	/	4	/	/	/
CCn1cc(C(=O)O)c(=O)c2cnc(N3CCN(C(=S)Nc4ccc(F)cc4)CC3)nc21	9	/	-1	0	3
O=C(c1ccc(-n2cccn2)cc1)N1CCN(c2ncccc2C(F)(F)F)CC1	0	11	1	?	2
CC(C)NC(=O)N1CC(=O)N2[C@H](CO)[C@H](c3ccc(C#CCN(C)C)cc3)[C@@H]2C1	0	/	2	23*	-5
C[C@H](CO)N1C[C@H](C)[C@H](CN(C)C(=O)c2ccccc2)Oc2cc(C3=CCCCC3)ccc2S1(=O)=O	0	-29	7	93*	1
O=C(COC(=O)c1ccccc1C(=O)c1ccccc1)NCCc1ccc(Cl)cc1Cl	-1	3	0	-9	-3
O=C(Nc1ccc(F)cc1)N1CCCCN2[C@H](C1)[C@H](c1ccc(-c3ccccc3F)cc1)[C@@H]2CO	/	-2	18*	4	1
COC(C[C@@H](O)C[C@H](O)COCc1ccccc1)OC	0	2	-1	-13	1
C[C@H]1CN([C@@H](C)CO)C(=O)Cc2cc(NC(=O)CCCN(C)C)ccc2O[C@H]1CN(C)CC1CCCCC1	-4	0	1	1	15
Cc1ccc(C)c(OCCC(=O)OCC(=O)Nc2ccc(C)c(S(=O)(=O)N3CCCCC3)c2)c1	10	/	2	0	1
COc1ccccc1S(=O)(=O)N[C@@H]1CC[C@@H](CC(=O)N2CCCCC2)O[C@@H]1CO	-1	0	2	-9	3
Cc1ccc(C(=O)NCCNc2nc3cc(C)c(C)cc3cc2C)cc1	/	0	/	/	/
C[C@H](CO)N1C[C@H](C)[C@@H](CN(C)S(=O)(=O)c2ccccc2)Oc2ccc(NC(=O)Nc3ccc(C(F)(F)F)cc3)cc2CC1=O	0	/	19*	65*	0
CC(NC(=O)C1CCC1)c1ccc(Br)cc1 (stereo not drawn)	2	/	-4	-4	-1
SMILES	E-selectin induc	PglD DTNB	SIRT5 inh	DENV2 CPE rescue	ERAP1 inh
COc1ccccc1NC(=O)C(C)OC(=O)C1CCN(S(=O)(=O)c2ccccc2C(F)(F)F)CC1 (stereo not drawn)	/	9	-3	54*	4
CS(=O)(=O)N1CC(=O)N2[C@H](C1)[C@@H](c1ccc(C#Cc3ccc(F)cc3)cc1)[C@@H]2CO	2	/	1	19	-1
CCCCn1c(O)c(/C=C2\C=Nc3ccccc32)c(=O)[nH]c1=O	0	-7	0	0	2
O=C(Cc1ccc([N+](=O)[O-])cc1)Nc1nccs1	/	0	-5	10	2
C/C=C/c1ccc2c(c1)O[C@H](CN(C)S(=O)(=O)c1ccc(C)cc1)[C@H](C)CN([C@H](C)CO)S2(=O)=O	0	-5	0	20*	2
Fc1cccc(/C=N/N=C/c2cccc(F)c2)c1	0	/	-3	3	-3
CCCS(=O)(=O)N1CCn2c(nc3ccccc32)C1	/	1	15*	-5	2
O=C(c1ccco1)N1CCN(C2c3ccccc3-c3ccccc32)CC1	0	2	-1	54*	0
CCN1CCN(C(c2cccs2)C(C)NC(=S)Nc2cc(C)ccc2C)CC1 (stereo not drawn)	0	/	16*	-7	-2
CCC(=O)N1CCC2(CC1)Oc1ccc(F)cc1C(=O)C21CC(c2ccc(Cl)cc2)=NO1 (stereo not drawn)	0	-3	/	-2	2
COc1ccc(C2C(C(=O)N3CC(C)CC(C)C3)c3ccccc3C(=O)N2C)cc1 (stereo not drawn)	/	-1	/	/	/
C[C@@H]1CN([C@@H](C)CO)C(=O)c2cc(NS(=O)(=O)c3ccccc3)ccc2O[C@@H]1CN(C)Cc1ccc(-c2ccccc2)cc1	0	2	18*	11	-3
COc1ccc(C(c2nnnn2-c2c(C)cccc2C)N2CCN(C/C=C/c3ccccc3)CC2)cc1 (stereo not drawn)	-2	3	-10	-5	-2
NC(=S)NNC(=O)C12CC3CC(CC(C3)C1)C2	55*	-8	-2	-3	-3
C[C@H](CO)N1C[C@H](C)[C@H](CN(C)C)Oc2cc(C#CC3CCCC3)ccc2S1(=O)=O	0	-4	7	59*	-6
CCNc1nc(NC(N)=S)nc(NC(C)(C)C)n1	-2	/	8	2	-1
NC(c1csc(Nc2cc(NCc3ccco3)ncn2)n1)c1ccccc1Cl (stereo not drawn)	0	-3	-2	69*	-4
C[C@H]1CN([C@@H](C)CO)S(=O)(=O)c2ccc(C3=CCCCC3)cc2O[C@@H]1CN(C)C(=O)c1ccccc1	0	1	6	-9	6
COc1ccc(C(=O)Nc2cc(=O)[nH]c3ncnn23)cc1	/	-2	31*	?	-7
CCOC(=O)C1=C(CS(=O)(=O)c2ccc(C)cc2)NC(=O)NC1c1cc(OC)c(O)c(OC)c1 (stereo not drawn)	0	3	-7	37*	2
COc1ccc(NC(=O)COc2cccc3c2CCNC3=O)cc1	3	/	0	-4	0
